These results are taken from ChEMBL document CHEMBL4184277, “Substitution of terminal amide with 1H-1,2,3-triazole: Identification of unexpected class of potent antibacterial agents” (2018).

Values after ≈ are worked out from the molar mass of the structure shown. Active and inactive are the calls of the source.

For assay [1], the system named is Staphylococcus aureus. The experiment in a line: Antibacterial activity against penicillin-resistant Staphylococcus aureus after 24 hrs by broth microdilution method. The format is functional. (Broth dilution looks for growth in wells or tubes with falling amounts of substance.)
Assay [2] has as its target T1, Cell division protein FtsZ (Bacillus subtilis) (UniProt A5Z1V5).
T1 sequence (whole entry): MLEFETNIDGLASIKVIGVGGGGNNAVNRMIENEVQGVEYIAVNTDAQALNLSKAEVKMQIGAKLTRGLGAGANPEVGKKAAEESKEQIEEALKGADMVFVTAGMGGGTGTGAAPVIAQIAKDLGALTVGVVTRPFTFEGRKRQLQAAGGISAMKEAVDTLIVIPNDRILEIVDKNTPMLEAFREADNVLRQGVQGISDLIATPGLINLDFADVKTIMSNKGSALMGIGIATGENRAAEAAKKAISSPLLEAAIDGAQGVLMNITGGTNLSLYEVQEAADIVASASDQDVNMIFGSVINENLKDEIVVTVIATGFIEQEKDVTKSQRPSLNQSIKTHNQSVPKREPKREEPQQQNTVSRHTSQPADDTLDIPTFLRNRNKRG
The experiment in a line: Inhibition of FtsZ in Bacillus subtilis ATCC 9372 assessed as filamentation at 1 ug/ml.

The target in assay [3] is T2, Cell division protein FtsZ (Staphylococcus aureus) (UniProt P0A031).
T2 sequence (whole entry): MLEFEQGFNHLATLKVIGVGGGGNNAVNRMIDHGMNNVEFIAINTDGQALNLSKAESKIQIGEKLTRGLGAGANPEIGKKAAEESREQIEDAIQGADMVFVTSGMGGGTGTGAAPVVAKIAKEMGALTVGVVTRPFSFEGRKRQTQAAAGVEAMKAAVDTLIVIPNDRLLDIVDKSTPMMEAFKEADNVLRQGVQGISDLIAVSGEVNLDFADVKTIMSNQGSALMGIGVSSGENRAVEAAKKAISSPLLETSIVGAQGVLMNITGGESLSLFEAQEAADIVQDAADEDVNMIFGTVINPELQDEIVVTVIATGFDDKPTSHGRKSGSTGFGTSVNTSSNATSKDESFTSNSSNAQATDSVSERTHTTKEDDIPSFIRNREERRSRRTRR
In words: Inhibition of FtsZ in Staphylococcus aureus assessed as ballooning.

Assay [4] concerns Bacillus subtilis. The experiment in a line: Antibacterial activity against Bacillus subtilis ATCC 9372 after 24 hrs by broth microdilution method. The conditions noted are these: ATCC 9372, 24 h. It counts as functional. The method, boiled down:
(§1)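 Broth microdilution run to the standard NCCLS-recommended procedure, applied to all newly synthesized compounds, with a panel that included four Gram-positive strains.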

Assay [5] has as its system Klebsiella pneumoniae. The experiment in a line: Antibacterial activity against Klebsiella pneumoniae ATCC 700603 after 24 hrs by broth microdilution method. It counts as functional. Conditions: Klebsiella pneumoniae, 700603, 24 h. The method, boiled down:
as §1

The subject of assay [6] is Staphylococcus aureus. The experiment in a line: Antibacterial activity against methicillin-resistant Staphylococcus aureus ATCC 43300 after 24 hrs by broth microdilution method. It counts as functional. The conditions noted are these: ATCC 43300, 24 h.
Assay [7] deals with Staphylococcus aureus. The experiment in a line: Antibacterial activity against Staphylococcus aureus ATCC 25923 after 24 hrs by broth microdilution method. It counts as functional. The conditions noted are these: ATCC 25923, 24 h. The method, boiled down: as §1
In assay [8] the test system is Escherichia coli. In words: Antibacterial activity against Escherichia coli ATCC 25922 after 24 hrs by broth microdilution method. The conditions noted are these: ATCC 25922, 24 h. It counts as functional. The method, boiled down: as §1
For assay [9], the target named is T1, Cell division protein FtsZ (Bacillus subtilis). In words: Inhibition of FtsZ in Bacillus subtilis ATCC 9372 assessed as filamentation.

Take `CCCCC(CC)COc1cccc(-c2c[nH]nn2)c1` (racemic): the MIC in [1] was 4 µg/mL (≈ 14.6 µM); in [4], 2 µg/mL (≈ 7.32 µM); in assay [5], 4 µg/mL (≈ 14.6 µM); in [6] it was 4 µg/mL (≈ 14.6 µM); in [7], 2 µg/mL (≈ 7.32 µM); in [8] it was over 64 µg/mL. Also, in [2], the inhibition entry was “inactive”. Moreover, the inhibition entry in assay [3] is “Active”.
In the case of `CCCCC(CC)COc1cccc(-c2n[nH]c(=O)o2)c1` (racemic), the MIC is 8 µg/mL (≈ 27.6 µM) in assay [1]; 4 µg/mL (≈ 13.8 µM) in assay [4]; 4 µg/mL (≈ 13.8 µM) in [5]; 8 µg/mL (≈ 27.6 µM) in [6]; 4 µg/mL (≈ 13.8 µM) in assay [7]; over 64 µg/mL in [8]. Besides, in assay [3], the inhibition entry is “Active”. In addition, the inhibition result in assay [9] was “inactive”.
As to `CCCCC(CC)COc1ccc(-c2c[nH]nn2)cc1` (stereo not drawn), the MIC was 4 µg/mL (≈ 14.6 µM) in assay [1]; 2 µg/mL (≈ 7.32 µM) in assay [4]; 4 µg/mL (≈ 14.6 µM) in assay [5]; 4 µg/mL (≈ 14.6 µM) in assay [6]; 4 µg/mL (≈ 14.6 µM) in [7]; over 64 µg/mL in [8]. In addition, the inhibition entry in [3] is “Active”. For the same molecule, the inhibition entry in assay [9] is “inactive”.
Consider `CCCCC(CC)COc1cccc(Cn2cncn2)c1` (racemic), for which the MIC in assay [1] was 32 µg/mL (≈ 111 µM); in [4] it was 16 µg/mL (≈ 55.7 µM); in assay [5], 16 µg/mL (≈ 55.7 µM); in assay [6], 32 µg/mL (≈ 111 µM); in assay [7], 16 µg/mL (≈ 55.7 µM); in assay [8], over 64 µg/mL. In addition, in [3], the inhibition result was “Active”. In addition, in [9], the inhibition result was “inactive”.
As for `CCCCC(CC)COc1ccccc1-c1c[nH]nn1` (stereo not drawn), the MIC is 8 µg/mL (≈ 29.3 µM) in assay [1]; 8 µg/mL (≈ 29.3 µM) in [4]; 8 µg/mL (≈ 29.3 µM) in assay [5]; 8 µg/mL (≈ 29.3 µM) in assay [6]; 8 µg/mL (≈ 29.3 µM) in assay [7]; over 64 µg/mL in assay [8]. Also, the inhibition result in [3] was “Active”. For the same molecule, in assay [9], the inhibition entry was “inactive”.
For the molecule `CCCCCCCCOc1cccc(-c2c[nH]nn2)c1`, the minimum inhibitory concentration (MIC) was 4 µg/mL (≈ 14.6 µM) in assay [1]; 2 µg/mL (≈ 7.32 µM) in assay [4]; 4 µg/mL (≈ 14.6 µM) in assay [5]; 4 µg/mL (≈ 14.6 µM) in [6]; 4 µg/mL (≈ 14.6 µM) in assay [7]; over 64 µg/mL in assay [8]. The inhibition entry in [3] is “Active”. Also, the inhibition result in [9] was “inactive”.

A word on the MIC: it is the smallest concentration in the dilution series that meets the test's criterion for growth inhibition. Low values mean inhibition by little substance, high ones a need for much substance.
